Data from ChEMBL document CHEMBL1121573, “2-(Aminomethyl)phenols, a new class of saluretic agents. 1. Effects of nuclear substitution” (J Med Chem, 1980).
“And” between values parts separate entries of the source, which are not always exact repeats. Equal entries are not always repeated. One block for each compound: values may come before it.

Key:
Rattus norvegicus [1] = assay: Oral diuretic activity was evaluated by measuring Na+ excretion in Rat at 27 mg/kg […] (0-5 hr); assay type: ADME, organism-based, Urine; design: dose 27 mg/kg; settings: in vivo
Method in brief: (§1)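 Female Charles-River rats (150–170 g) were kept overnight on a sugar diet with water ad libitum. Compound was dissolved in DMF, then diluted with water containing Tween 80 (3 drops/100 mL) to a final 4% DMF, and given po in 5.0 mL. Rats were housed three per metabolism cage. Urine from 0–5 h was analysed for Na+, K+ and Cl−, with concurrent placebo controls. Values are mequiv × 100 per cage, geometric mean of three cages per dose.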

Rattus norvegicus [2] = assay: Oral diuretic activity was evaluated by measuring Na+ excretion in Rat at 81 mg/kg […] (0-5 hr); assay type: ADME, organism-based, Urine; design: dose 81 mg/kg; settings: in vivo
Rattus norvegicus [3] = assay: Oral diuretic activity was evaluated by measuring K+ excretion in Rat at 81 mg/kg after […] (0-5 hr); assay type: ADME, organism-based, Urine; design: dose 81 mg/kg
Method in brief: (§2)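 Female Charles-River rats (150–170 g) were kept overnight on a sugar diet with water ad libitum. Test substance was dissolved in DMF and diluted with water containing Tween 80 to a final 4% DMF vehicle, then given po in 5.0 mL. Rats were housed three per metabolism cage, and 0–5 h urine was assayed for Na⁺, K⁺ and Cl⁻ alongside concurrent placebo groups. Values are mequiv × 100 per cage, geometric means of three cages per dose.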

Rattus norvegicus [4] = assay: Oral diuretic activity was evaluated by measuring K+ excretion in Rat at 9 mg/kg […] (0-5 hr); assay type: ADME, organism-based, Urine; design: dose 9 mg/kg; method in brief: as §2
Rattus norvegicus [5] = assay: Oral diuretic activity was evaluated by measuring K+ excretion in Rat at 27 mg/kg […] (0-5 hr); assay type: ADME, organism-based, Urine; design: dose 27 mg/kg; method in brief: as §2
Rattus norvegicus [6] = assay: Oral diuretic activity was evaluated by measuring Cl- excretion in Rat at 27 mg/kg […] (0-5 hr); assay type: ADME, organism-based, Urine; design: dose 27 mg/kg; settings: in vivo
Rattus norvegicus [7] = assay: Oral diuretic activity was evaluated by measuring Cl- excretion in Rat at 9 mg/kg […] (0-5 hr); assay type: ADME, organism-based, Urine; design: dose 9 mg/kg; settings: in vivo; method in brief: as §2
Rattus norvegicus [8] = organism: Rattus norvegicus; assay: Time taken for the decrease in arterial pressure was measured; assay type: functional, Artery
Rattus norvegicus [9] = assay: Oral diuretic activity was evaluated by measuring Cl- excretion in Rat at 81 mg/kg after po administration (0-5 hr); settings: in vivo
Rattus norvegicus [10] = assay: Oral diuretic activity was evaluated by measuring Na+ excretion in Rat at 9 mg/kg […] ( 0-5 hr); assay type: ADME, organism-based, Urine; design: dose 9 mg/kg; settings: in vivo, ip; method in brief: as §1
Canis familiaris [11] = assay: Oral diuretic activity was evaluated by measuring Na+ excretion in dog at 0.6 mg/kg after ip administration ( 0-6 hr); assay type: ADME, organism-based, Canis lupus familiaris, Urine; design: dose 0.6 mg/kg, route intraperitoneal; settings: in vivo
Method in brief: (§3)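 Spontaneous urine was pooled with bladder urine collected by catheterization at 6 h. Volume was measured and Na+, K+ and Cl− were determined by standard methods. Values are geometric means.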

Canis familiaris [12] = assay: Oral diuretic activity was evaluated by measuring Na+ excretion in dog at 1.8 mg/kg after […] ( 0-6 hr); assay type: ADME, organism-based, Canis lupus familiaris, Urine; design: dose 1.8 mg/kg; settings: in vivo
Method in brief: (§4)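 Dogs; spontaneous urine was pooled with bladder urine drained by catheter at the end of 6 h. Urine volume was measured, and aliquots were assayed for Na+, K+ and Cl− by standard methods. Values are geometric means, expressed as mequiv over 0–6 h.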

Canis familiaris [13] = assay: Oral diuretic activity was evaluated by measuring Na+ excretion in dog at 16.2 mg/kg after […] ( 0-6 hr); assay type: ADME, organism-based, Canis lupus familiaris, Urine; design: dose 16.2 mg/kg; settings: in vivo; method in brief: as §4
Canis familiaris [14] = assay: Oral diuretic activity was evaluated by measuring K+ excretion in dog at 5.4 mg/kg after ip administration ( 0-6 hr); assay type: ADME, organism-based, Canis lupus familiaris, Urine; design: dose 5.4 mg/kg, route intraperitoneal; settings: in vivo; method in brief: as §3
Rattus norvegicus [15] = assay: Oral diuretic activity was evaluated by measuring Na+ excretion in Rat at 27 mg/kg […] ( 0-5 hr); assay type: ADME, organism-based, Urine; design: dose 27 mg/kg; method in brief: as §1
Rattus norvegicus [16] = assay: Oral diuretic activity was evaluated by measuring Na+ excretion in Rat at 81 mg/kg […] ( 0-5 hr); assay type: ADME, organism-based, Urine; design: dose 81 mg/kg; method in brief: as §1
Canis familiaris [17] = assay: Oral diuretic activity was evaluated by measuring Na+ excretion in dog at 5.4 mg/kg after ip administration ( 0-6 hr); assay type: ADME, organism-based, Canis lupus familiaris, Urine; design: dose 5.4 mg/kg, route intraperitoneal; settings: in vivo
Method in brief: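 Urine collected over 0–6 h: spontaneous voids were pooled with bladder urine taken by catheterization at 6 h. Urine volume was measured, and aliquots were analysed for Na+, K+ and Cl− by standard methods. Electrolyte excretion is reported as geometric means.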

Rattus norvegicus [18] = assay: Oral diuretic activity was evaluated by measuring K+ excretion in Rat at 3 mg/kg after […] ( 0-5 hr); assay type: ADME, organism-based, Urine; design: dose 3 mg/kg; method in brief: as §2
Rattus norvegicus [19] = assay: Oral diuretic activity was evaluated by measuring K+ excretion in Rat at 81 mg/kg […] ( 0-5 hr); assay type: ADME, organism-based, Urine; design: dose 81 mg/kg; method in brief: as §2
Rattus norvegicus [20] = assay: Oral diuretic activity was evaluated by measuring K+ excretion in Rat at 9 mg/kg […] ( 0-5 hr); assay type: ADME, organism-based, Urine; design: dose 9 mg/kg; method in brief: as §2
Canis familiaris [21] = assay: Oral diuretic activity was evaluated by measuring K+ excretion in dog at 0.6 mg/kg after […] ( 0-6 hr); assay type: ADME, organism-based, Canis lupus familiaris, Urine; design: dose 0.6 mg/kg, route intraperitoneal; settings: in vivo
Canis familiaris [22] = assay: Oral diuretic activity was evaluated by measuring K+ excretion in dog at 1.8 mg/kg after ip administration ( 0-6 hr); assay type: ADME, organism-based, Canis lupus familiaris, Urine; design: dose 1.8 mg/kg, route intraperitoneal; settings: in vivo; method in brief: as §3
Rattus norvegicus [23] = assay: Evaluated for salidiuretic activity measured as sodium ion excretion in Rat, administered orally at a dose of 50 mg/kg; assay type: functional, Urine; design: unit not given beside the values; settings: route oral
Method in brief: (§5)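 Female Charles-River rats (150–170 g), overnight on sugar diet with water ad libitum. Compound dissolved in DMF, diluted with water containing Tween 80 (final 4% DMF), given po in 5.0 mL; concurrent vehicle placebo. Three rats per metabolism cage; 0–5 h urine analysed for Na+, K+, Cl-. Values: mequiv × 100 per cage, geometric means of three cages per dose; scored 0–6 by Na+.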

[24] = Compound administered orally at a dose of 5 mg/kg was evaluated for salidiuretic activity measured as sodium ion excretion in Rat; assay type: organism-based; design: dose 5 mg/kg; settings: Urine; method in brief: as §5
Canis familiaris [25] = assay: Oral diuretic activity was evaluated by measuring Cl- excretion in dog at 5.4 mg/kg after […] ( 0-6 hr); assay type: ADME, organism-based, Canis lupus familiaris, Urine; design: dose 5.4 mg/kg, route intraperitoneal; settings: in vivo
[26] = Evaluated for salidiuretic activity measured as sodium ion excretion in Rat, administered orally at a dose of 16.5 mg/kg; assay type: organism-based; design: dose 16.5 mg/kg; settings: Urine; method in brief: as §5
Rattus norvegicus [27] = assay: Oral diuretic activity was evaluated by measuring Cl- excretion in Rat at 27 mg/kg after […] ( 0-5 hr); assay type: ADME, organism-based, Urine; design: dose 27 mg/kg, route intraperitoneal; settings: in vivo
Rattus norvegicus [28] = assay: Oral diuretic activity was evaluated by measuring Cl- excretion in Rat at 3 mg/kg after […] ( 0-5 hr); assay type: ADME, organism-based, Urine; design: dose 3 mg/kg, route intraperitoneal; settings: in vivo
Rattus norvegicus [29] = assay: Oral diuretic activity was evaluated by measuring Cl- excretion in Rat at 9 mg/kg […] ( 0-5 hr); assay type: ADME, organism-based, Urine; design: dose 9 mg/kg; settings: in vivo; method in brief: as §2
Canis familiaris [30] = assay: Oral diuretic activity was evaluated by measuring Cl- excretion in dog at 0.6 mg/kg after […] ( 0-6 hr); assay type: ADME, organism-based, Canis lupus familiaris, Urine; design: dose 0.6 mg/kg, route intraperitoneal; settings: in vivo
Canis familiaris [31] = assay: Oral diuretic activity was evaluated by measuring Cl- excretion in dog at 1.8 mg/kg after […] ( 0-6 hr); assay type: ADME, organism-based, Canis lupus familiaris, Urine; design: dose 1.8 mg/kg, route intraperitoneal; settings: in vivo
Canis familiaris [32] = assay: Oral diuretic activity was evaluated by measuring Cl- excretion in dog at 16.2 mg/kg after […] ( 0-6 hr); assay type: ADME, organism-based, Canis lupus familiaris, Urine; design: dose 16.2 mg/kg, route intraperitoneal; settings: in vivo
Rattus norvegicus [33] = assay: Maximum fall in mean arterial blood pressure was measured in SH rats when compound was administered at 20 mg/kg perorally; assay type: functional; settings: route oral
Canis familiaris [34] = assay: Oral diuretic activity was evaluated by measuring K+ excretion in dog at 16.2 mg/kg after ip administration ( 0-6 hr); assay type: ADME, organism-based, Canis lupus familiaris, Urine; design: dose 16.2 mg/kg, route intraperitoneal; settings: in vivo; method in brief: as §3
Rattus norvegicus [35] = assay: Oral diuretic activity was evaluated by measuring Na+ excretion in Rat at 3 mg/kg […] ( 0-5 hr); assay type: ADME, organism-based, Urine; design: dose 3 mg/kg; settings: in vivo, ip; method in brief: as §1
Rattus norvegicus [36] = assay: Oral diuretic activity was evaluated by measuring K+ excretion in Rat at 27 mg/kg after po administration ( 0-5 hr); settings: in vivo
Rattus norvegicus [37] = assay: Oral diuretic activity was evaluated by measuring Cl- excretion in Rat at 81 mg/kg after po administration ( 0-5 hr); settings: in vivo
Rattus norvegicus [38] = assay: Compound administered orally at a dose of 1 mg/kg was evaluated for salidiuretic activity measured as sodium ion excretion in Rat; settings: in vivo, po
Canis familiaris [39] = assay: Compound administered intravenously was evaluated for salidiuretic activity measured as sodium ion excretion in Dog; Value ranges from 800-899; assay type: ADME, organism-based, Canis lupus familiaris, Urine; settings: in vivo, iv
Method in brief: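 Conditioned female mongrel dogs, postabsorptive, water-loaded (500 mL po) 1 h before sodium pentobarbital anesthesia (30 mg/kg iv). Bladder catheter; creatinine 4 g sc; phosphate–mannitol buffer pH 7.4 infused (3.0 mL/min) throughout. […] Urine Na+ measured; response scored 0–6.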

Diuretic activity (Rattus norvegicus [1]): 0.04 | Diuretic activity (Rattus norvegicus [2]): 0.17 | Diuretic activity (Rattus norvegicus [3]): 0.11 | Diuretic activity (Rattus norvegicus [4]): 0.27 | Diuretic activity (Rattus norvegicus [5]): 0.07 | Diuretic activity (Rattus norvegicus [6]): 0.02 | Diuretic activity (Rattus norvegicus [7]): 0.02 | Diuretic activity (Rattus norvegicus [9]): 0.01
SMILES: NNc1nncc2ccccc12 [HYDRALAZINE]
Duration (Rattus norvegicus [8]): 8 h and 18 h

Diuretic activity (Rattus norvegicus [10]): 2.02 | Diuretic activity (Canis familiaris [11]): 8.12 | Diuretic activity (Canis familiaris [12]): 19.43 | Diuretic activity (Canis familiaris [13]): 33.33 | Diuretic activity (Canis familiaris [14]): 5.9 | Diuretic activity (Rattus norvegicus [15]): 2.17 | Diuretic activity (Rattus norvegicus [16]): 2.29 | Diuretic activity (Canis familiaris [17]): 33.15 | Diuretic activity (Rattus norvegicus [18]): 0.44 | Diuretic activity (Rattus norvegicus [19]): 0.44 | Diuretic activity (Rattus norvegicus [20]): 0.56 | Diuretic activity (Canis familiaris [21]): 2.01 | Diuretic activity (Canis familiaris [22]): 3.62 | Diuretic activity (Canis familiaris [25]): 37.15 | Diuretic activity (Rattus norvegicus [27]): 3.14 | Diuretic activity (Rattus norvegicus [28]): 1.62 | Diuretic activity (Rattus norvegicus [29]): 2.84 | Diuretic activity (Canis familiaris [30]): 9.91 | Diuretic activity (Canis familiaris [31]): 22.93 | Diuretic activity (Canis familiaris [32]): 38.78 | Diuretic activity (Canis familiaris [34]): 6.25 | Diuretic activity (Rattus norvegicus [35]): 1.14 | Diuretic activity (Rattus norvegicus [36]): 0.55 | Diuretic activity (Rattus norvegicus [37]): 3.2 | Diuretic activity (Rattus norvegicus [38]): 0.7
SMILES: CCc1c(Cl)c(C)c(CN)c(O)c1Cl.Cl
Diuretic activity (Rattus norvegicus [23]): 3.6 | Diuretic activity [24]: 2.6 | Diuretic activity [26]: 3.3 | MAP (Rattus norvegicus [33]): 10 mmHg

Diuretic activity (Canis familiaris [39]): 800
SMILES: CC(C)(C)c1cc(CN)c(O)c(C(=O)O)c1.Cl
